E-sel inducer: induces E-selectin expression in human endothelial cells; P16581; HUVEC E-selectin immunofluorescence imaging; normalized: neutral wells 0, TNF-alpha wells 100; activation, % at 7.58 µM; 0.37% of 260,000 active; AID 686992;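 active = mean E-selectin-positive cell signal at least 10% of the positive control, reached in at least 60% of replicates, without over 20% cell loss; inconclusive = no rule given, readout overlaps actives, possibly toxicity-flagged; inactive = the rest, including those meeting only one limit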
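Read-out basis: % PE-positive cells; Test system: HUVEC primary endothelial cells; Technique: immunofluorescence imaging; Dosing: single-point compound dose.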
SIRT5 block: sirtuin-5 (human) deacylase inhibition; Q9NXA8; inhibition, % at 15 µM; 1.1% of 330,000 active; AID 652115; Purified SirT5, succinyl-peptide AMC, trypsin-coupled fluorescence; in the data active = inhibition above about 15%; inconclusive = no clear call, values can overlap the other calls
Target sequence (Q9NXA8 whole entry, looked up): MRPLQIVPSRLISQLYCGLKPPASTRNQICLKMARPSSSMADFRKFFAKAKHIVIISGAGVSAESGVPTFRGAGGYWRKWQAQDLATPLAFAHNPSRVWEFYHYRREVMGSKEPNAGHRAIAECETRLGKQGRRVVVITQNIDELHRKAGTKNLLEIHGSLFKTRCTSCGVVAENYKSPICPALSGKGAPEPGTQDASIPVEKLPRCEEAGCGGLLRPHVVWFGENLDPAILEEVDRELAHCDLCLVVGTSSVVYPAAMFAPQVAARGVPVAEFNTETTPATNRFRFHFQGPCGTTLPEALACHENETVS
DENV2 CPE: protects cells from dengue virus 2 cytopathic effect; 1.7% of 350,000 active; CPE inhibition, % at 9.99 µM; DENV2-infected cells, cytopathic effect rescue, plate reader; in the data active = CPE inhibition above about 20%, passing the limit was not always enough; inconclusive = no clear call, values can overlap the other calls; tested in BHK-21 cells
Hits are given with their value; - = inactive; ? = inconclusive; . = no result given. Shown are actives, neighbours in structure and some others; about 2.8% of the full set was active somewhere.

SMILES	E-sel inducer	SIRT5 block	DENV2 CPE
CCC(=O)N1[C@H](CO)[C@@H](c2ccccc2)C12CN(C(=O)c1ccc(F)cc1)C2	-	-	-
CCCCCCCCN1C(=O)[C@@H](CC(=O)NCc2cccc(C(F)(F)F)c2)C[C@@]2(C(=O)OC)C1=C[C@H](C(C)(C)C)O[C@@H]2C	-	.	-
O=C(Nc1ccc(Cl)cc1)Nc1cccc(C(=O)O)c1	.	-	-
COc1ccccc1NC(=O)N[C@@H]1CC[C@H](CC(=O)N[C@@H](C)c2ccccc2)O[C@H]1CO	-	-	-
CCCC(=O)Nc1ccc2c(c1)C(=O)N(C)[C@@H]1CC[C@@H](CC(=O)NCC3CCCCC3)O[C@H]1CO2	-	-	-
N#Cc1c(SCC(=O)Nc2nc3ccc(Br)cc3s2)sc2c(O)cc(=O)[nH]c12	.	-	-
O=C(NCC[C@H]1CC[C@@H](NS(=O)(=O)c2cccc(F)c2)[C@H](CO)O1)C1CCOCC1	-	-	-
CO[C@H]1CN(C)C(=O)c2ccc(NS(=O)(=O)c3ccc(Cl)cc3)cc2OC[C@H](C)NC[C@@H]1C	-	-	-
COc1ccc(/C=N/NC(=O)c2nc(-c3ccccc3)n(-c3ccccc3)n2)cc1OC	.	.	38.4
Cc1ccc(S(=O)(=O)Nc2ccc3c(c2)C(=O)N([C@H](C)CO)C[C@@H](C)[C@H](CN(C)S(C)(=O)=O)OCCCC[C@@H](C)O3)cc1	-	-	36
CCC(=O)N1[C@H](C(=O)Nc2ccccc2)[C@@H](CO)[C@@H]2Cn3c(ccc(C4=CCCC4)c3=O)[C@@H]21	-	-	-
CC(C)(CN1CCc2ccccc2C1)NS(=O)(=O)c1ccc(Cl)cc1	-	-	-
C[C@@H]1CN([C@H](C)CO)C(=O)c2cc(NC(=O)CCCN(C)C)ccc2O[C@H]1CN(C)C(=O)Nc1ccccc1	-	-	-
CN(C)C(=O)[C@H]1[C@H](CO)[C@H]2Cn3c(ccc(-c4cccc(F)c4)c3=O)[C@H]2N1C(=O)c1cnccn1	-	-	30
CC(=O)N1CCN(C(=S)NC(=O)c2ccc(F)cc2)CC1	-	-	-
CCN1CCN(Cc2ccc(NC(=O)c3ccc(C)c(NC(=O)c4nccnc4N)c3)cc2C(F)(F)F)CC1	-	.	?
C[C@@H]1CN([C@@H](C)CO)C(=O)c2cc(C#CC3CCCCC3)cnc2O[C@@H]1CN(C)S(=O)(=O)c1cccc(F)c1	-	18	-
C/C=C/c1ccc([C@H]2[C@H](CO)N[C@H]2CN(CC(C)C)C(=O)c2ccccn2)cc1	-	-	-
CCCC#Cc1cnc2c(c1)C(=O)N([C@H](C)CO)C[C@H](C)[C@@H](CN(C)C(=O)Nc1ccc(OC)cc1)O2	-	.	-
O=C(C[C@H]1CC[C@@H](NS(=O)(=O)c2ccccc2)[C@@H](CO)O1)NCc1ccncn1	-	21	-
C[C@@H]1CCCCO[C@H](CN(C)C(=O)Cc2ccccc2)[C@H](C)CN([C@H](C)CO)C(=O)c2cc(NS(=O)(=O)c3ccc(F)cc3)ccc2O1	-	.	28
CCCCCCCCN1C(=O)[C@H](CC(=O)NCC23CC4CC(CC(C4)C2)C3)C[C@@]2(C(=O)OCC)CCCC=C12	.	-	20
C[C@H](O)C#Cc1ccc2c(c1)O[C@H](CN(C)Cc1ccccc1)[C@H](C)CN([C@@H](C)CO)S2(=O)=O	-	-	-
C[C@H]1CN([C@@H](C)CO)C(=O)c2cc(NS(=O)(=O)c3cccs3)ccc2O[C@@H]1CN(C)Cc1ccc(C(=O)Nc2ccccc2N)cc1	-	-	-
CCC(=O)Nc1ccc2c(c1)OC[C@H](C)NC[C@H](C)[C@H](OC)CN(C)C2=O	-	-	21
SMILES	E-sel inducer	SIRT5 block	DENV2 CPE
COc1cccc(NC(=O)N[C@H]2CC[C@@H](CC(=O)N3CCOCC3)O[C@@H]2CO)c1	-	-	-
COCC(=O)Nc1ccc2c(c1)OC[C@@H](C)N(C(=O)COC)C[C@H](C)[C@H](OC)CN(C)C2=O	-	.	-
O=C(Nc1ccc2c(c1)[C@H]1C[C@@H](CC(=O)N3CCc4ccccc4C3)O[C@@H](CO)[C@H]1O2)C1CCOCC1	-	-	-
CC(C)NC(=O)NCC[C@H]1CC[C@H](NC(=O)Nc2ccccc2)[C@H](CO)O1	-	-	-
O=C(C1CC1)N1CCCCN2[C@H](C1)[C@@H](c1ccc(C#CC3(O)CCCC3)cc1)[C@@H]2CO	.	-	-
COc1ccc(NC(=O)N[C@@H]2CC[C@@H](CCNS(=O)(=O)c3cccc(Cl)c3)O[C@@H]2CO)cc1	-	-	114
O=C(C[C@@H]1CC[C@H](NS(=O)(=O)c2ccc(F)cc2)[C@H](CO)O1)N1CCN(c2ccccc2)CC1	-	20	-

High-throughput results as filed in PubChem.
